Laboratory results as given in ChEMBL document CHEMBL3822361, “Novel 1,6-naphthyridin-2(1H)-ones as potential anticancer agents targeting Hsp90” (Eur J Med Chem, 2016).
pIC50: −log10 of the molar value. The source made the active and inactive calls. The calls are words filed in the database; no cut-off is given here.

Legend:
MCF7 [1] = test: Antiproliferative activity against human MCF7 cells measured after 48 hrs by MTT assay; format: functional, cell-based; conditions: MCF7, 48 h
How it was run: (§1)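 Cells grown in DMEM with 2 mM L-glutamine, penicillin/streptomycin and 5% FBS at 37 °C, 5% CO2; seeded 6000/well in 96-well plates, attached 24 h. Compounds added over a concentration range in DMSO (1% final), 48 h. MTT (2.5 mg/mL in PBS) added for 3.5 h, formazan dissolved in DMSO, OD 570 nm. Growth relative to 1% DMSO; IC50 from separate triplicate experiments.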

MDA-MB-468 [2] = test: Antiproliferative activity against human MDA-MB-468 cells measured after 48 hrs by MTT assay; format: functional, cell-based; conditions: MDA-MB-468, 48 h; how it was run: as §1
[3] = molecular target: T1, Heat shock protein HSP90 (Homo sapiens) (UniProt P07900+P08238); test: Inhibition of HSP90 in human MCF7 cells assessed as Raf-1 protein degradation at 1.5 times IC50 measured after 48 hrs by western blot analysis; format: cell-based
How it was run: (§2)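 Cells seeded in 6-well plates, 24 h at 37 °C, 5% CO2, then exposed 48 h to compound or 17-AAG in DMSO (1% final) or to vehicle. Lysed 2 h on ice in buffer with protease and phosphatase inhibitors, sonicated, protein measured by BCA. Equal protein run on SDS-PAGE, moved to PVDF, primary antibodies overnight at 4 °C, HRP secondary 1 h, ECL chemiluminescence.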

MDA-MB-468 [4] = test: Effect on actin level in human MDA-MB-468 cells at 1.5 times IC50 measured after 48 hrs by western blot analysis; format: cell-based; conditions: mda-mb-468, 48 h; how it was run: as §2
[5] = molecular target: T1, Heat shock protein HSP90 (Homo sapiens); test: Inhibition of HSP90 in human MCF7 cells assessed as induction of prosurvival heat shock response at 1.5 times IC50 measured after 48 hrs by Western blot analysis; format: cell-based; how it was run: as §2
[6] = molecular target: T1, Heat shock protein HSP90 (Homo sapiens); test: Inhibition of HSP90 in human MCF7 cells assessed as ER-alpha protein degradation at 1.5 times IC50 measured after 48 hrs by western blot analysis; format: cell-based; how it was run: as §2
MCF7 [7] = test: Effect on actin level in human MCF7 cells at 1.5 times IC50 measured after 48 hrs by western blot analysis; format: cell-based; conditions: mcf7, 48 h; how it was run: as §2
MDA-MB-468 [8] = test: Effect on HSP90 level in human MDA-MB-468 cells at 1.5 times IC50 measured after 48 hrs by western blot analysis; format: cell-based; conditions: mda-mb-468, 48 h; how it was run: as §2
MDA-MB-468 [9] = test: Induction of apoptosis in human MDA-MB-468 cells at 2 uM measured after 48 hrs by Annexin V-FITC/propidium iodide staining-based flow cytometry; format: functional, cell-based
How it was run: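 Cells incubated 24 h at 37 °C, 5% CO2, then given compounds in DMSO (1% final) for 48 h. Floating and trypsinized adherent cells pooled, PBS-washed, stained with annexin V-FITC plus propidium iodide in binding buffer, 15 min on ice in the dark. Flow cytometry, ≥10 000 events per sample; annexin V-positive cells scored as apoptotic.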

[10] = molecular target: T1, Heat shock protein HSP90 (Homo sapiens); test: Inhibition of HSP90 in human MDA-MB-468 cells assessed as Raf-1 protein degradation at 1.5 times IC50 measured after 48 hrs by western blot analysis; format: cell-based; how it was run: as §2
[11] = molecular target: T1, Heat shock protein HSP90 (Homo sapiens); test: Inhibition of HSP90 in human MCF-7 cells assessed as ER-alpha protein degradation at 1.5 times IC50 measured after 48 hrs by western blot analysis
MCF7 [12] = test: Effect on HSP90 level in human MCF7 cells at 1.5 times IC50 measured after 48 hrs by western blot analysis; format: cell-based; conditions: mcf7, 48 h; how it was run: as §2
MDA-MB-468 [13] = test: Effect on cell cycle distribution in human MDA-MB-468 cells assessed as accumulation at G2/M-phase at 2 uM measured after 48 hrs by propidium iodide staining-based flow cytometry; format: functional
How it was run: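 MDA-MB-468 seeded 40,000/well in 24-well plates, 24 h at 37 °C, 5% CO2, then treated 48 h with compounds in DMSO (1% final). Cells trypsinized, washed in PBS, fixed in 70% ethanol, rehydrated in PBS, stained with propidium iodide in PBS. Phase distribution (G1, S, G2/M, polyploid, subG1) read by flow cytometry.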

COc1cccc(C(=O)Nc2cc3cnc(NCCN(C)C)cc3n(C)c2=O)c1
pIC50 (MCF7 [1]): 4.36
pIC50 (MDA-MB-468 [2]): 4.76

CN(C)CCNc1cc2c(cn1)cc(NC(=O)/C=C/c1ccccc1)c(=O)n2C
pIC50 (MCF7 [1]): 4.56
pIC50 (MDA-MB-468 [2]): 4.92

Cn1c(=O)c(NC(=O)c2cc3ccccc3s2)cc2cnc(NCCN3CCOCC3)cc21
pIC50 (MCF7 [1]): < 4.00
pIC50 (MDA-MB-468 [2]): < 4.00

CO[C@@H]1[C@@H](OC(N)=O)[C@@H](O)[C@H](Oc2ccc3c(O)c(NC(=O)c4ccc(O)c(CC=C(C)C)c4)c(=O)oc3c2C)OC1(C)C [NOVOBIOCIN]
pIC50 (MCF7 [1]): 3.53
pIC50 (MDA-MB-468 [2]): 3.47

CN(C)CCNc1cc2c(cn1)cc(NC(=O)c1cccc(-c3ccccc3)c1)c(=O)n2C
pIC50 (MCF7 [1]): 5.71
inhibition [3]: Active
Activity (MDA-MB-468 [4]): Non-toxic
inhibition [5]: Active
inhibition [6]: Active
Activity (MCF7 [7]): Non-toxic
Activity (MDA-MB-468 [8]): Toxic
Activity (MDA-MB-468 [9]): Active
inhibition [10]: Active
inhibition [11]: Active
Activity (MCF7 [12]): Toxic
pIC50 (MDA-MB-468 [2]): 5.77
Activity (MDA-MB-468 [13]): inactive

CC(=O)Nc1cc2cnc(NCCN3CCOCC3)cc2n(C)c1=O
pIC50 (MCF7 [1]): < 4.00
pIC50 (MDA-MB-468 [2]): < 4.00

Cn1c(=O)c(NC(=O)c2ccc(O)cc2)cc2cnc(NCCN3CCOCC3)cc21
pIC50 (MCF7 [1]): < 4.00
pIC50 (MDA-MB-468 [2]): < 4.00

Cn1c(=O)c(NC(=O)c2ccc(N)cc2)cc2cnc(NCCN3CCOCC3)cc21
pIC50 (MCF7 [1]): < 4.00
pIC50 (MDA-MB-468 [2]): < 4.00

CN(C)CCNc1cc2c(cn1)cc(NC(=O)c1ccc(N)cc1)c(=O)n2C
pIC50 (MCF7 [1]): 4.25
pIC50 (MDA-MB-468 [2]): 4.69

CCCNc1cc2c(cn1)cc(NC(=O)c1cccc(-c3ccccc3)c1)c(=O)n2C
pIC50 (MCF7 [1]): 5.22
inhibition [3]: Active
Activity (MDA-MB-468 [4]): Non-toxic
inhibition [6]: Active
Activity (MCF7 [7]): Non-toxic
Activity (MDA-MB-468 [8]): Non-toxic
Activity (MDA-MB-468 [9]): inactive
inhibition [10]: Active
inhibition [11]: Active
Activity (MCF7 [12]): Non-toxic
pIC50 (MDA-MB-468 [2]): 5.73
Activity (MDA-MB-468 [13]): Active

COc1cc(C(=O)Nc2cc3cnc(NCCN4CCOCC4)cc3n(C)c2=O)cc(OC)c1OC
pIC50 (MCF7 [1]): 4.31
pIC50 (MDA-MB-468 [2]): < 4.00

CN(C)CCNc1cc2c(cn1)cc(NC(=O)c1ccc(Cl)cc1)c(=O)n2C
pIC50 (MCF7 [1]): 5.51
inhibition [3]: Active
Activity (MDA-MB-468 [4]): Non-toxic
inhibition [6]: Active
Activity (MCF7 [7]): Non-toxic
Activity (MDA-MB-468 [8]): Non-toxic
Activity (MDA-MB-468 [9]): Active
inhibition [10]: Active
inhibition [11]: Active
Activity (MCF7 [12]): Non-toxic
pIC50 (MDA-MB-468 [2]): 5.79
Activity (MDA-MB-468 [13]): Active

COc1ccc(C(=O)Nc2cc3cnc(NCCN(C)C)cc3n(C)c2=O)cc1
pIC50 (MCF7 [1]): 4.43
pIC50 (MDA-MB-468 [2]): 4.80

Cn1c(=O)c(NC(=O)/C=C/c2ccccc2)cc2cnc(NCCN3CCOCC3)cc21
pIC50 (MCF7 [1]): < 4.00
pIC50 (MDA-MB-468 [2]): < 4.00
